# Assay results taken from ChEMBL document CHEMBL1122288, “Relationship between metabolism and radioprotective activity of 2-phenylthiazolidine and its m-bromo derivative” (J Med Chem, 1983).
# What was measured:
# [1] = test system: Mus musculus; experiment: Percent survival at 15 min time interval between administration (500mg/kg, ip) and irradiation* in mice; format: functional
# [2] = test system: Mus musculus; experiment: Percent survival at 1 hr time interval between administration (500 mg/kg, ip) and irradiation* in mice; format: functional
# [3] = species: Mus musculus; experiment: Lethal dose in mice; format: functional
# [4] = test system: Mus musculus; experiment: Percent survival at 6 hr time interval between administration (500 mg/kg, ip) and irradiation* in mice; format: functional
# [5] = test system: Mus musculus; experiment: Percent survival at 2 hr time interval between administration (500 mg/kg, ip) and irradiation* in mice; format: functional
# [6] = test system: Mus musculus; experiment: fecal levels excreted after administration of 2-(3-bromophenyl)thiazolidine(500 mg/kg) to mice measured at 0-30h; format: ADME, organism-based; conditions: in vivo
# Method in brief: (§1)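 Radiolabelled compound ([³⁵S] or [α-¹⁴C]) given intraperitoneally in Miglyol 812 to mice, which were then housed in separate metabolic cages and fed normally. Faeces were collected over 0-30 h, pounded and counted by liquid scintillation. Values are percent of injected dose, given as mean ± standard error. Each line has its own number of experiments.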
# [7] = test system: Mus musculus; experiment: fecal levels excreted after administration of 2-phenylthiazolidine (500 mg/kg) to mice measured at 0-30h; format: ADME, organism-based; conditions: in vivo; method in brief: as §1
# [8] = test system: Mus musculus; experiment: fecal levels excreted after administration of benzaldehyde (250 mg/kg) to mice measured at 0-30h; format: ADME, organism-based; conditions: in vivo
# Method in brief: (§2)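 [α-14C]Benzaldehyde was given at 250 mg/kg intraperitoneally in Miglyol 812. Mice were kept in separate metabolic cages and fed normally. Urine was collected at 6, 24 and 30 h, and feces were pounded. Radioactivity was measured by liquid scintillation counting and expressed as percent of injected dose excreted, given as mean ± standard error of 4 experiments.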
# [9] = urine levels excreted after administration of benzaldehyde (250 mg/kg) to mice measured at 24-30 hr; format: ADME, organism-based; conditions: mouse, read-out: Excretion; method in brief: as §2
# [10] = test system: Mus musculus; experiment: urine levels excreted after administration of benzaldehyde (250 mg/kg) to mice measured at 0-6 hr; format: ADME, organism-based; conditions: in vivo; method in brief: as §2
# [11] = urine levels excreted after administration of benzaldehyde (250 mg/kg) to mice measured at 0-24 hr; format: ADME, organism-based; conditions: mouse, read-out: Excretion; method in brief: as §2
# [12] = test system: Mus musculus; experiment: Percent survival at 2 hr time interval between administration (225 mg/kg, ip) and irradiation* in mice; format: functional
# [13] = test system: Mus musculus; experiment: urine levels excreted after administration of cysteamine (175 mg/kg) to mice measured at 0-24 hr; format: ADME, organism-based; conditions: in vivo
# Method in brief: (§3)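 [³⁵S]cysteamine 175 mg/kg given intraperitoneally in Miglyol 812 to mice, which were then housed in separate metabolic cages and fed normally. Urine was sampled at 6, 24 and 30 h and counted by liquid scintillation. Values are percent of injected dose excreted, as mean ± standard error of 4-5 experiments. The Mann-Whitney-Wilcoxon test was used for significance.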
# [14] = test system: Mus musculus; experiment: urine levels excreted after administration of cysteamine (175 mg/kg) to mice measured at 0-6 hr; format: ADME, organism-based; conditions: in vivo; method in brief: as §3
# [15] = test system: Mus musculus; experiment: Percent survival at 15 min time interval between administration (225 mg/kg, ip) and irradiation* in mice; format: functional
# [16] = urine levels excreted after administration of cysteamine (175 mg/kg) to mice measured at 24-30 hr; format: ADME, organism-based; conditions: mouse, read-out: Excretion; method in brief: as §3
# [17] = test system: Mus musculus; experiment: Percent survival at 1 hr time interval between administration (225mg/kg, ip) and irradiation* in mice; format: functional
# [18] = test system: Mus musculus; experiment: faecal levels excreted after administration of cysteamine (175 mg/kg) to mice measured at 0-30h; format: ADME, organism-based; conditions: in vivo; method in brief: as §1
structure (smiles),measurement,setting,value
c1ccc(C2NCCS2)cc1 (stereo not drawn),Survival,[1],100%
same,Survival,[2],100%
same,LD50,[3],1000 mg/kg
same,Survival,[4],85%
same,Survival,[5],100%
Brc1cccc(C2NCCS2)c1 (stereo not drawn),Survival,[1],20%
same,Survival,[2],100%
same,Excretion,[6],0.43%
same,LD50,[3],1000 mg/kg
c1ccc(C2NCC[35S]2)cc1 (stereo in doubt; 1a),Excretion,[7],0.42%
c1ccc(C2NCC[35S]2)cc1 (stereo in doubt; 1b),Excretion,[7],0.6%
O=Cc1ccccc1 [BENZALDEHYDE],Excretion,[8],0.43%
same,dose excreted,[9],5%
same,Excretion,[10],52.6%
same,dose excreted,[11],84.2%
NCCS [CYSTEAMINE],Survival,[12],45%
same,Excretion,[13],55.7%
same,Excretion,[14],42.6%
same,Survival,[15],95%
same,dose excreted,[16],4.1%
same,LD50,[3],450 mg/kg
same,Survival,[17],80%
same,Excretion,[18],0.92%
